3 compounds from ChEMBL document CHEMBL1124144, “Electrophysiologic and antiarrhythmic activities of 4-amino-N-[2-(diethylamino)ethyl]-3,5-dimethylbenzamide, a sterically hindered procainamide analogue” (1988) can be followed below.

For assay [1], the species on record is Canis lupus familiaris. Kind of assay: (§1) Sodium channel inactivating potency at 3*10e-4 M. It is filed as functional. The essentials:
(§2)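 Recovery from sodium-channel inactivation in paced canine Purkinje fibres: a premature S2 stimulus was given immediately after full repolarization. It was expressed as the ratio of premature to paced action potential rate of rise. Drug was present at 3 × 10^-4 M final, read after ~30 min. Each cell was its own control. Values are mean ± SEM, four or five experiments.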

Assay [2] deals with Canis familiaris. The assay can be described thus: Action potential duration when no compound was administered in Canine Purkinje fibers measured at 95% repolarization. It is filed as functional, Canis lupus familiaris, Purkinje fiber. The gist of the method: (§3)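 Canine Purkinje fibres superfused with Tyrode's solution (K+ 4.0, Mg2+ 1.0, Ca2+ 4.0, HCO3- 18.0, glucose 5.5 mM), paced at 1000 ms cycle length with 0.5-ms pulses at 1.5× threshold. Transmembrane potentials were recorded with 3 M KCl microelectrodes. Drug was added to the superfusate at 3 × 10^-4 M final and read at stable effect (~30 min). Each cell served as its own control. Values are mean ± SEM, four or five experiments, five tissues per drug from different dogs. Compared by ANOVA/Fisher's LSD.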

Assay [3] deals with Canis familiaris. The assay can be described thus: Effect on conversion dose required for arrhythmias in pentobarbital anesthetized dogs. It is filed as functional, Canis lupus familiaris. The gist of the method:
(§4)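 Male beagles (12–15 kg) were given pentobarbital 35 mg/kg iv plus 5 mg/kg 15 min later. Ouabain went into the cephalic vein at 50 µg/kg, then 10 µg/kg every 15 min (extra 5 µg/kg if needed) until arrhythmia was sustained. After 30 min of arrhythmia, drug in water was infused iv at 200 µg/kg/min, raised to 500 µg/kg/min after 10 min, until conversion to sinus rhythm. n = 5.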

For assay [4], the species on record is Canis familiaris. The assay can be described thus: Effective refractory period at 3 x 10e-4 M in Canine Purkinje fibers. It is filed as functional, Canis lupus familiaris, Purkinje fiber. The gist of the method:
as §3

The species named for assay [5] is Canis familiaris. Kind of assay: Amplitude at 3 x 10e-4 M concentration in Canine Purkinje fibers. In kind it is functional, Canis lupus familiaris, Purkinje fiber. The essentials:
as §3

Assay [6] is filed under the species Canis familiaris. Kind of assay: Percent change of amplitude at 3 x 10e-4 M concentration in Canine Purkinje fibers. In kind it is functional, Canis lupus familiaris, Purkinje fiber. The essentials:
as §3

The species entered for assay [7] is Canis familiaris. Kind of assay: Percent change of action potential duration at 3 x 10e-4 M, measured at 95% repolarization in Canine Purkinje fibers. It is filed as functional, Canis lupus familiaris, Purkinje fiber. The gist of the method:
as §3

The test system of assay [8] is Canis familiaris. The assay can be described thus: Maximal upstroke velocity when no compound was administered in Canine Purkinje fibers. Particulars: Canis lupus familiaris; Purkinje fiber. In kind it is functional. The essentials: as §3
For assay [9], the species on record is Canis familiaris. Kind of assay: Percent change of action potential duration at 3 x 10e-4 M, measured at 70% repolarization. In kind it is functional, Canis lupus familiaris. The essentials: as §3
Assay [10] has as its system Canis familiaris. Kind of assay: Amplitude when no compound was administered in Canine Purkinje fibers. In kind it is functional, Canis lupus familiaris, Purkinje fiber. The gist of the method: as §3
The species named for assay [11] is Canis lupus familiaris. The assay can be described thus: Sodium channel inactivating potency in the absence of compound (control). In kind it is functional. The essentials: as §2
For assay [12], the species on record is Canis familiaris. Kind of assay: Action potential duration at 3 x 10e-4 M measured at 70% repolarization. In kind it is functional, Canis lupus familiaris. The essentials:
as §3

The species entered for assay [13] is Canis familiaris. The assay can be described thus: Action potential duration at 3 x 10e-4 M measured at 95% repolarization in Canine Purkinje fibers. It is filed as functional, Canis lupus familiaris, Purkinje fiber. The gist of the method: as §3
Assay [14] relates to Canis familiaris. The assay can be described thus: Maximal upstroke velocity when 3*10e-4 M compound was administered in Canine Purkinje fibers. It is filed as functional. Particulars: Canis lupus familiaris; Purkinje fiber. The gist of the method:
as §3

The species named for assay [15] is Canis familiaris. The assay can be described thus: Percent change of resting potential at 3 x 10e-4 M in Canine Purkinje fibers. In kind it is functional, Canis lupus familiaris, Purkinje fiber. The gist of the method: as §3
Assay [16] is filed under the species Canis lupus familiaris. Described as §1. It is filed as functional. The essentials:
as §2
This is another data set of the same source.

Assay [17] concerns Canis familiaris. The assay can be described thus: Percent change in maximal upstroke velocity when 3*10e-4 M compound was administered in Canine Purkinje fibers. Particulars: Canis lupus familiaris; Purkinje fiber. In kind it is functional. The essentials:
as §3

Assay [18] deals with Canis familiaris. Kind of assay: Effect on ouabain-induced arrhythmias in pentobarbital anesthetized dogs. In kind it is functional, Canis lupus familiaris. The essentials: as §4
Assay [19] is filed under the species Canis familiaris. The assay can be described thus: Resting potential at 3 x 10e-4 M in Canine Purkinje fibers. In kind it is functional, Canis lupus familiaris, Purkinje fiber. The gist of the method: as §3
Assay [20] deals with Canis familiaris. Kind of assay: Resting potential when no compound was administered in Canine Purkinje fibers. It is filed as functional, Canis lupus familiaris, Purkinje fiber. The gist of the method: as §3
The test system of assay [21] is Canis familiaris. The assay can be described thus: Effective refractory period when no compound was administered in Canine Purkinje fibers. It is filed as functional, Canis lupus familiaris, Purkinje fiber. The gist of the method: as §3
Assay [22] concerns Canis familiaris. Kind of assay: Action potential duration when no compound was administered in Canine Purkinje fibers measured at 70% repolarization. It is filed as functional, Canis lupus familiaris, Purkinje fiber. The gist of the method:
as §3

Assay [23] is filed under the species Canis familiaris. The assay can be described thus: Percent change of effective refractory period at 3 x 10e-4 M, in Canine Purkinje fibers. It is filed as functional, Canis lupus familiaris, Purkinje fiber. The gist of the method:
as §3

Assay [24] has as its system Rattus norvegicus. Kind of assay: Plasma concentration in rat 30 minutes after administration at a dose of 25 mg/kg. In kind it is functional, organism-based. Also noted: dose 25 mg/kg. The gist of the method: (§5)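 Fischer 344 rats were given 25 mg/kg in water iv via the jugular vein, three per group. Plasma was taken by cardiac puncture at set times. Parent drug and N-acetyl metabolite were quantified by GC with a nitrogen-phosphorus detector after alkaline extraction with an internal standard. The assay was linear 1–10 µg/mL. Values are mean ± SEM.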

Assay [25] relates to Rattus norvegicus. The assay can be described thus: Plasma concentration in rat 2 hr after administration at a dose of 25 mg/kg. It is filed as functional, organism-based. Also noted: dose 25 mg/kg. The gist of the method:
as §5

For assay [26], the system named is Rattus norvegicus. Kind of assay: Plasma concentration in rat 4 hr after administration at a dose of 25 mg/kg. It is filed as functional, organism-based. Also on record: dose 25 mg/kg. The essentials:
as §5

`CCN(CC)CCNC(=O)c1ccc(N)c(C)c1`: the Na+ inactivation was -9% in assay [1], 0.96 in [11] and 0.88 in [16]. Moreover, the figures for the APD95 in [2], in [7] and in [13] were 363 ms, -7% and 336 ms, respectively. The same compound returned a Conversion dose in assay [3] of 18.3 mg/kg. The ERP was 283 ms in [4], 303 ms in assay [21] and -6% in assay [23]. Besides, the values for the Amplitude in assay [5], in assay [6] and in assay [10] were 114 mV, -12% and 129 mV, respectively. For the same compound, the Vmax in assay [8] is 462 V s-1; in [14], 282 V s-1; in assay [17], -39%. Moreover, the APD70 is -16% in assay [9], 244 ms in assay [12] and 292 ms in assay [22]. Further, the results for the Resting potential in [15], in assay [19] and in assay [20] were -4%, -85 mV and -89 mV, respectively. In assay [18], this compound returned an Ouabain dose of 0.065 mg/kg.

For `CCN(CC)CCNC(=O)c1cc(C)c(N)c(C)c1`, the Na+ inactivation is -7% in assay [1], 0.99 in assay [11] and 0.91 in assay [16]. Besides, the APD95 in assay [2] was 426 ms; in [7], -17%; in [13], 353 ms. In assay [3], this compound displayed a Conversion dose of 14.3 mg/kg. Further, the ERP is 282 ms in assay [4], 351 ms in assay [21] and -18% in assay [23]. The Amplitude in assay [5] is 117 mV; in assay [6], -11%; in [10], 131 mV. The Vmax was 632 V s-1 in assay [8], 387 V s-1 in assay [14] and -38% in assay [17]. Also, the APD70 in assay [9] is -37%; in assay [12] it was 227 ms; in assay [22] it was 363 ms. Besides, the Resting potential in assay [15] was -12%; in assay [19], -81 mV; in assay [20], -92 mV. This compound displayed an Ouabain dose in [18] of 0.069 mg/kg.

With `CCN(CC)CCNC(=O)c1ccc(N)cc1` [PROCAINAMIDE], the results for the APD95 in [2], in assay [7] and in [13] were 347 ms, 5% and 361 ms, respectively. This compound also had a Conversion dose in assay [3] of 19 mg/kg. Further, the results for the ERP in [4], in assay [21] and in assay [23] were 321 ms, 308 ms and 6%, respectively. Moreover, the Amplitude in assay [5] is 119 mV; in assay [6], -7%; in assay [10], 127 mV. The Vmax is 501 V s-1 in [8], 345 V s-1 in assay [14] and -31% in [17]. For the same compound, the Plasma concentration in assay [24] was determined as 2.29 µg/mL; in assay [25], 0.36 µg/mL; in assay [26] it was 2.3 µg/mL. Besides, the APD70 in assay [9] stood at 1%; in assay [12], 284 ms; in assay [22], 285 ms. The Na+ inactivation was 1 in assay [11] and 0.96 in [16]. For the same compound, the Resting potential was -2% in assay [15], -91 mV in assay [19] and -93 mV in [20]. Also, the Na+ inactivation change in assay [16] was -3%. The Ouabain dose in [18] was found to be 0.068 mg/kg.
